Data published in ChEMBL document CHEMBL2150909, “Imidazo[1,2-a]pyridines: orally active positive allosteric modulators of the metabotropic glutamate 2 receptor” (J Med Chem, 2012).

What was measured:
[1] = biological target: T1, Metabotropic glutamate receptor 2 (Homo sapiens, UniProt Q14416); test: Agonist activity at human mGlu 2 expressed in CHO cells assessed as [35S]GTPgammaS binding by liquid scintillation analysis; type: functional, cell-based
How it was run: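 Membranes from butyrate-stimulated (5 mM, 24 h) CHO cells expressing human mGlu2. Preincubated 30 min at 30 °C in HEPES pH 7.4 with NaCl, MgCl2, 50 μM GDP and saponin; modulator 0.3 nM–50 μM, no added glutamate. [35S]GTPγS 0.1 nM final, 30 min at 30 °C, filtered, scintillation counted. Nonspecific binding defined with cold GTP; 11 concentrations in duplicate, ≥3 curves.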
Target sequence in this assay (Q14416 whole entry): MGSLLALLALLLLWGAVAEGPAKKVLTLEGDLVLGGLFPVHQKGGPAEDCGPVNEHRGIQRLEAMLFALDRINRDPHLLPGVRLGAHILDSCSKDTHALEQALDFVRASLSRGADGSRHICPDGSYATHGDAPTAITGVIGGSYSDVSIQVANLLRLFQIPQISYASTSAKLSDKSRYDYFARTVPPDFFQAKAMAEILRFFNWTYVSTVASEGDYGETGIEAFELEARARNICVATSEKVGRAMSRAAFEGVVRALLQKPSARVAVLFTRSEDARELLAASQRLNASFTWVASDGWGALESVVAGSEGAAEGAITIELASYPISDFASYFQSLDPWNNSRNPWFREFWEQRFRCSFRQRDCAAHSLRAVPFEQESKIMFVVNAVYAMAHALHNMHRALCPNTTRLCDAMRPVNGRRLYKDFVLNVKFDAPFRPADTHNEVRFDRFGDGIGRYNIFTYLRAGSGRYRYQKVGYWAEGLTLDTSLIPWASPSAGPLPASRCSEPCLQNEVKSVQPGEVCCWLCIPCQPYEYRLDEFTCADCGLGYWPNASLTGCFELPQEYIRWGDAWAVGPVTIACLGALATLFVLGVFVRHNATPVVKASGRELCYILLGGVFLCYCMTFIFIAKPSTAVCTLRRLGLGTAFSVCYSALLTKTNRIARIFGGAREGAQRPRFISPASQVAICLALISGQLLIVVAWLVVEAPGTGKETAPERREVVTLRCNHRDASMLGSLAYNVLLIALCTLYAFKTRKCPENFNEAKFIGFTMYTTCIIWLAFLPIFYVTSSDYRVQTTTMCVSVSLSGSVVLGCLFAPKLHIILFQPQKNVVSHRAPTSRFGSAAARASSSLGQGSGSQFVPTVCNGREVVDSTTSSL

[2] = Metabolic stability of human liver microsomes assessed as compound metabolized at 5 uM after 15 mins; type: ADME, Microsome; details: read-out: Drug metabolism
How it was run: (§1)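 Test compound at 5 μM incubated 15 min with rat or human liver microsomes; read-out is percent of compound metabolized.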

[3] = biological target: T1, Metabotropic glutamate receptor 2; test: Agonist activity at human mGlu 2 expressed in CHO cells by PAM assay relative to glutamate; type: functional, cell-based
How it was run: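 The assay measured [35S]GTPγS binding to membranes from CHO cells expressing human mGluR2. Cells were butyrate-stimulated (5 mM, 24 h) before membranes were prepared. Membranes were preincubated for 30 min at 30 °C in HEPES pH 7.4 buffer (NaCl, MgCl2, 50 μM GDP) with compound (0.3 nM–50 μM, 11 concentrations) plus EC25 glutamate. [35S]GTPγS (0.1 nM final) was then added for 30 min at 30 °C. Bound label was collected by filtration and counted. Runs were done at least in triplicate with duplicate points, and a four-parameter logistic fit gave the values.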
Target sequence in this assay (Q14416 19-872 limits assumed): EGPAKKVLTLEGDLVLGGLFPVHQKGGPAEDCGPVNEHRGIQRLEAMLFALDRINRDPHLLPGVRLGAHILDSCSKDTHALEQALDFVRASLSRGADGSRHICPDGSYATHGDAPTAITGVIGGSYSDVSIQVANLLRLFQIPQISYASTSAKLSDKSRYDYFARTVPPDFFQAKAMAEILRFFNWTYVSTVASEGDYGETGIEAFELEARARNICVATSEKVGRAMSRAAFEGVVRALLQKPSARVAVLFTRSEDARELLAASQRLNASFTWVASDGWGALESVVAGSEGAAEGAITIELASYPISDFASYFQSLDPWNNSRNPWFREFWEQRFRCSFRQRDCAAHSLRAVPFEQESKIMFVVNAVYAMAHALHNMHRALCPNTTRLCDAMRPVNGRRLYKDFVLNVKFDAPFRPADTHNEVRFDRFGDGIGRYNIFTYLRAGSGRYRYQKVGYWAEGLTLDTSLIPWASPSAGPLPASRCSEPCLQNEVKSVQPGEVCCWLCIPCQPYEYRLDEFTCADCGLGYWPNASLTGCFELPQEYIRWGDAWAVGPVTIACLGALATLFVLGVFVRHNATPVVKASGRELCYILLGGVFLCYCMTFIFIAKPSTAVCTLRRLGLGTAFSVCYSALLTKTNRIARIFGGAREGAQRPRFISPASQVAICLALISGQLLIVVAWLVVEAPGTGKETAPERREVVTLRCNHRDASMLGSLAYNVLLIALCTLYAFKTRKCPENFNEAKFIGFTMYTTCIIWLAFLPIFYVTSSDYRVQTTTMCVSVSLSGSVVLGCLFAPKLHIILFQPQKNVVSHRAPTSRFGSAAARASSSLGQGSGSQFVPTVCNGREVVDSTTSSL

[4] = Metabolic stability of Sprague-Dawley rat liver microsomes assessed as compound metabolized at 5 uM after 15 mins; type: ADME, Microsome; details: read-out: Drug metabolism; how it was run: as §1
[5] = AUC (0 to infinity) in Sprague-Dawley rat at 10 mg/kg, po and 1.25 mg/kg, iv; type: ADME, organism-based; details: plasma
How it was run: (§2)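 Male Sprague-Dawley rats given 10 mg/kg orally and/or 1.25 mg/kg intravenously; compound formulated in 20% HP-β-CD at pH 4. Cmax, tmax, AUC0−inf, t1/2, clearance and oral bioavailability F derived from plasma levels; geometric mean of at least two runs ± SEM.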

[6] = Ratio of drug level in brain to plasma of SPF Swiss mouse at 10 mg/kg, sc after 4 hrs; type: ADME, organism-based; set-up: dose 10 mg/kg, route subcutaneous; details: read-out: BPR
How it was run: (§3)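 Male Swiss SPF mice, single subcutaneous dose of 10 mg/kg in 20% HP-β-CD at pH 4. Brain levels (ng/g) and plasma levels (ng/mL) measured at the stated time after dosing; brain-to-plasma ratio taken from these. Geometric mean of at least two runs ± SEM.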

[7] = Half life in Sprague-Dawley rat at 10 mg/kg, po and 1.25 mg/kg, iv; type: ADME, organism-based; details: in vivo; how it was run: as §2
[8] = Tmax in Sprague-Dawley rat at 10 mg/kg, po and 1.25 mg/kg, iv; type: ADME, organism-based; details: in vivo
How it was run: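 Rat pharmacokinetics in Sprague−Dawley rats: oral 10 mg/kg and intravenous 1.25 mg/kg, formulated in 20% HP-β-CD at pH 4. Plasma profiles used for Cmax, tmax, AUC0−inf and t1/2. Reported as geometric means of at least two runs ± SEM.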

[9] = Oral bioavailability in Sprague-Dawley rat at 10 mg/kg; type: ADME, organism-based; details: in vivo; how it was run: as §2
[10] = Drug uptake in SPF Swiss mouse brain at 10 mg/kg, sc after 4 hrs; type: ADME, organism-based; set-up: dose 10 mg/kg, route subcutaneous; details: read-out: Drug uptake
How it was run: (§4)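 Male Swiss SPF mice dosed subcutaneously at 10 mg/kg in 20% HP-β-CD, pH 4. Brain levels measured in ng/g and plasma levels in ng/mL at the stated time, with brain/plasma ratio; geometric mean of at least two runs ± SEM.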

[11] = Drug uptake in SPF Swiss mouse brain at 10 mg/kg, sc after 1 hr; type: ADME, organism-based; set-up: dose 10 mg/kg, route subcutaneous; details: read-out: Drug uptake; how it was run: as §4
[12] = Ratio of drug level in brain to plasma of SPF Swiss mouse at 10 mg/kg, sc after 2 hrs; type: ADME, organism-based; set-up: dose 10 mg/kg, route subcutaneous; details: read-out: BPR; how it was run: as §3
[13] = Drug uptake in SPF Swiss mouse brain at 10 mg/kg, sc after 2 hrs; type: ADME, organism-based; set-up: dose 10 mg/kg, route subcutaneous; details: read-out: Drug uptake; how it was run: as §4
[14] = Ratio of drug level in brain to plasma of SPF Swiss mouse at 10 mg/kg, sc after 1 hr; type: ADME, organism-based; set-up: dose 10 mg/kg, route subcutaneous; details: read-out: BPR; how it was run: as §3
[15] = Plasma concentration in SPF Swiss mouse at 10 mg/kg, sc after 1 hr; type: ADME, organism-based; set-up: dose 10 mg/kg, route subcutaneous; how it was run: as §4
[16] = Plasma concentration in SPF Swiss mouse at 10 mg/kg, sc after 4 hrs; type: ADME, organism-based; set-up: dose 10 mg/kg, route subcutaneous; how it was run: as §4
[17] = Cmax in Sprague-Dawley rat at 10 mg/kg, po and 1.25 mg/kg, iv; type: ADME, organism-based; details: in vivo; how it was run: as §2
[18] = Clearance in Sprague-Dawley rat at 10 mg/kg, po and 1.25 mg/kg, iv; type: ADME, organism-based; details: in vivo; how it was run: as §2
[19] = Plasma concentration in SPF Swiss mouse at 10 mg/kg, sc after 2 hrs; type: ADME, organism-based; set-up: dose 10 mg/kg, route subcutaneous; how it was run: as §4
[20] = Cmax in Sprague-Dawley rat at 10 mg/kg, po and 2.5 mg/kg, iv; type: ADME, organism-based; details: in vivo
How it was run: (§5)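 Rat PK: compounds formulated in 20% HP-β-CD at pH 4 and given orally and intravenously. Values are geometric means of at least two runs ± SEM.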

[21] = Clearance in Sprague-Dawley rat at 10 mg/kg, po and 2.5 mg/kg, iv; type: ADME, organism-based; details: in vivo
[22] = Half life in Sprague-Dawley rat at 10 mg/kg, po and 2.5 mg/kg, iv; type: ADME, organism-based; details: in vivo; how it was run: as §5
[23] = Tmax in Sprague-Dawley rat at 10 mg/kg, po and 2.5 mg/kg, iv; type: ADME, organism-based; details: in vivo; how it was run: as §5
[24] = AUC (0 to infinity) in Sprague-Dawley rat at 10 mg/kg, po and 2.5 mg/kg, iv; type: ADME, organism-based; details: plasma; how it was run: as §5
[25] = Drug uptake in Sprague-Dawley rat brain at 10 mg/kg, sc after 1 hr; type: ADME, organism-based; set-up: dose 10 mg/kg, route subcutaneous; details: read-out: Drug uptake
How it was run: (§6)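 Brain exposure in male Sprague-Dawley rats after a 10 mg/kg subcutaneous dose, vehicle 20% HP-β-CD at pH 4. Brain level measured in ng/g alongside plasma in ng/mL; geometric mean of at least two runs ± SEM.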

[26] = Plasma concentration in Sprague-Dawley rat at 10 mg/kg, sc after 2 hrs; type: ADME, organism-based; set-up: dose 10 mg/kg, route subcutaneous
How it was run: (§7)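 Male Sprague−Dawley rats given 10 mg/kg subcutaneously, vehicle 20% HP-β-CD at pH 4. Plasma (ng/mL) and brain (ng/g) drug levels determined at the listed post-dose time; B/P ratio derived from them. Values are geometric means of at least two runs ± SEM.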

[27] = Ratio of drug level in brain to plasma of Sprague-Dawley rat at 10 mg/kg, sc after 4 hrs; type: ADME, organism-based; set-up: dose 10 mg/kg, route subcutaneous; details: brain and plasma, read-out: BPR; how it was run: as §7
[28] = Plasma concentration in Sprague-Dawley rat at 10 mg/kg, sc after 4 hrs; type: ADME, organism-based; set-up: dose 10 mg/kg, route subcutaneous; how it was run: as §7
[29] = Drug uptake in Sprague-Dawley rat brain at 10 mg/kg, sc after 4 hrs; type: ADME, organism-based; set-up: dose 10 mg/kg, route subcutaneous; details: read-out: Drug uptake; how it was run: as §6
[30] = Plasma concentration in Sprague-Dawley rat at 10 mg/kg, sc after 1 hr; type: ADME, organism-based; set-up: dose 10 mg/kg, route subcutaneous; how it was run: as §7
[31] = Ratio of drug level in brain to plasma of Sprague-Dawley rat at 10 mg/kg, sc after 1 hr; type: ADME, organism-based; set-up: dose 10 mg/kg, route subcutaneous; details: read-out: BPR; how it was run: as §7
[32] = Drug uptake in Sprague-Dawley rat brain at 10 mg/kg, sc after 2 hrs; type: ADME, organism-based; set-up: dose 10 mg/kg, route subcutaneous; details: read-out: Drug uptake; how it was run: as §6
[33] = Ratio of drug level in brain to plasma of Sprague-Dawley rat at 10 mg/kg, sc after 2 hrs; type: ADME, organism-based; set-up: dose 10 mg/kg, route subcutaneous; details: read-out: BPR; how it was run: as §7

SMILES: N#Cc1c(-c2ccc3c(c2)OCCN3)ccn2c(CC(F)(F)F)cnc12
- EC50 [1]: 1660 nM
- metabolised at 0.25 h, 5 µM [2]: 45%
- Emax [3]: 232%
- metabolised at 0.25 h, 5 µM [4]: 100%

SMILES: N#Cc1c(-c2ccc(Oc3ccccc3)cc2)ccn2c(CC(F)(F)F)cnc12
- AUC(0-inf) [5]: 714 ng·h/mL
- Kp at 4 h [6]: 1.9
- metabolised at 0.25 h, 5 µM [2]: 23%
- half-life [7]: 2.1 h
- Tmax [8]: 0.5 h
- bioavailability [9]: 27%
- concentration at 4 h [10]: 221 ng/g
- concentration at 1 h [11]: 1840 ng/g
- Kp at 2 h [12]: 1.7
- concentration at 2 h [13]: 1530 ng/g
- Kp at 1 h [14]: 1.8
- concentration at 1 h [15]: 1040 ng/mL
- concentration at 4 h [16]: 114 ng/mL
- Cmax [17]: 274 ng/mL
- clearance [18]: 56.7 mL/min/kg
- metabolised at 0.25 h, 5 µM [4]: 23%
- concentration at 2 h [19]: 893 ng/mL

SMILES: N#Cc1c(-c2ccc3c(ccn3[C@H]3CC[C@H](O)CC3)c2)ccn2c(CC(F)(F)F)cnc12
- EC50 [1]: 330 nM
- Kp at 4 h [6]: 0.1
- metabolised at 0.25 h, 5 µM [2]: 4%
- Emax [3]: 237%
- Cmax [20]: 1060 ng/mL
- bioavailability [9]: 50%
- concentration at 4 h [10]: 280 ng/g
- concentration at 1 h [11]: 322 ng/g
- Kp at 2 h [12]: 0.1
- concentration at 2 h [13]: 469 ng/g
- clearance [21]: 11.7 mL/min/kg
- Kp at 1 h [14]: 0.1
- concentration at 1 h [15]: 4170 ng/mL
- concentration at 4 h [16]: 3860 ng/mL
- half-life [22]: 2.8 h
- Tmax [23]: 1.7 h
- metabolised at 0.25 h, 5 µM [4]: 15%
- AUC(0-inf) [24]: 7520 ng·h/mL
- concentration at 2 h [19]: 4500 ng/mL

SMILES: N#Cc1c(-c2cc(Cl)c3[nH]ccc3c2)ccn2c(CC(F)(F)F)cnc12
- EC50 [1]: 320 nM
- metabolised at 0.25 h, 5 µM [2]: 35%
- Emax [3]: 277%
- metabolised at 0.25 h, 5 µM [4]: 49%

SMILES: O[C@H]1CC[C@H](Nc2ccc(-c3ccn4c(CC(F)(F)F)cnc4c3Cl)cc2Cl)CC1
- EC50 [1]: 150 nM
- metabolised at 0.25 h, 5 µM [2]: 16%
- Emax [3]: 293%
- concentration at 1 h [25]: 1000 ng/g
- concentration at 2 h [26]: 1280 ng/mL
- Kp at 4 h [27]: 0.7
- concentration at 4 h [28]: 708 ng/mL
- concentration at 4 h [29]: 485 ng/g
- concentration at 1 h [30]: 2140 ng/mL
- Kp at 1 h [31]: 0.5
- concentration at 2 h [32]: 1220 ng/g
- metabolised at 0.25 h, 5 µM [4]: 15%
- Kp at 2 h [33]: 1

SMILES: Cn1ccc2cc(-c3ccn4c(CC(F)(F)F)cnc4c3C#N)ccc21
- metabolised at 0.25 h, 5 µM [2]: 28%
- Emax [3]: 154%
- metabolised at 0.25 h, 5 µM [4]: 55%

SMILES: N#Cc1c(-c2ccc3c(c2)OCCNC3)ccn2c(CC(F)(F)F)cnc12
- Emax [3]: 105%

SMILES: N#Cc1c(-c2ccc(OC3CCOCC3)c(Cl)c2)ccn2c(CC(F)(F)F)cnc12
- EC50 [1]: 617 nM
- metabolised at 0.25 h, 5 µM [2]: 29%
- Emax [3]: 173%
- metabolised at 0.25 h, 5 µM [4]: 50%
